According to ChEMBL document CHEMBL5705906 (Nat Commun, 2017):
Calls of active or inactive are those of the source.

Assays:
BaF3 [1] = assay: Inhibition of EGFR-C797S/T790M/del19 mutant in mouse BaF3 cells assessed as reduction in Akt phosphorylation incubated for 6 hrs by Western blotting analysis; assay type: cell-based
A549 [2] = assay: Anticancer activity against KRAS-mutated human A549 cells assessed as reduction in cell viability at 1 to 10000 nM incubated for 72 hrs by CellTiter-Glo assay; assay type: functional, cell-based; settings: dose 1-10000 nM
PC-9 [3] = assay: Inhibition of EGFR T790M/del19 mutant in human PC-9 cells assessed as reduction in Akt phosphorylation at 10 to 1000 nM by Western blotting analysis; assay type: cell-based; settings: dose 10-1000 nM
[4] = target: Epidermal growth factor receptor (Homo sapiens) (UniProt P00533); settings: dose 0.01-10000 nM, time 10.0 min
[5] = tested on: Epidermal growth factor receptor (Homo sapiens), P00533 [UNDEFINED MUTATION]; settings: PC-9, dose 500.0 nM, time 48.0 hrs
[6] = tested on: Epidermal growth factor receptor (Homo sapiens), P00533 [UNDEFINED MUTATION]; settings: PC-9, dose 500.0 nM, time 48.0 hrs; remark: listed apart in the source
MGH121 = assay: Anti-tumor activity against human MGH121 cells expressing EGFR-C797S/T790M/del19 mutant xenografted in SCID-beige mouse assessed as tumor shrinkage at 75 mg/kg, po administered for 40 days and measured twice weekly; assay type: functional, organism-based; settings: time 40.0 day
Outline: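 MGH121-res2 cells (EGFR-C797S/T790M/del19) implanted s.c. in SCID-beige mice. Randomized at mean tumour ~200 mm³. […] Tumour volume 0.5×length×width² and body weight measured twice weekly. N = 6, mean ± s.d. Mann-Whitney U test on day 42.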

[7] = tested on: Epidermal growth factor receptor (Homo sapiens), P00533 [UNDEFINED MUTATION]; settings: MGH121, dose 500.0 nM, time 48.0 hrs
BaF3 [8] = assay: Inhibition of EGFR-C797S/T790M/L858R mutant in mouse BaF3 cells assessed as inhibition of EGFR phosphorylation at 10 to 1000 nM incubated for 6 hrs by Western blotting analysis; assay type: cell-based; settings: dose 10-1000 nM
Outline: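 Ba/F3 cells expressing EGFR-L858R-series mutants treated with inhibitors for 6 h. SDS lysates quantified by BCA, run on SDS-PAGE and blotted to PVDF. Probed for phospho-EGFR (Tyr1068), total EGFR and downstream phospho-proteins.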

[9] = tested on: Epidermal growth factor receptor (Homo sapiens), P00533 [UNDEFINED MUTATION]; settings: MGH121, dose 10-1000 nM
PC-9 [10] = assay: Anti-tumor activity against human PC-9 cells expressing EGFR-C797S/T790M/del19 mutant xenografted in Balb-c nu/nu mouse assessed as prolonged survival at 75 mg/kg, po administered for 60 days and measured twice weekly in presence of cetuximab; assay type: functional, organism-based; settings: time 60.0 day
Outline: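 PC9 EGFR-C797S/T790M/del19 xenografts in Balb-c nu/nu mice, randomized at ~200 mm³. […] Tumour volume 0.5×length×width² and body weight measured twice weekly. Survival shown by Kaplan-Meier curve. N = 6. Mann-Whitney U test on tumour volume at day 23.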

[11] = tested on: Epidermal growth factor receptor (Homo sapiens), P00533 [UNDEFINED MUTATION]; settings: PC-9, dose 10-1000 nM
[12] = tested on: Epidermal growth factor receptor (Homo sapiens), P00533 [UNDEFINED MUTATION]; settings: MGH121, dose 10-1000 nM; remark: listed apart in the source
PC-9 [13] = assay: Anti-tumor activity against human PC-9 cells expressing EGFR-C797S/T790M/del19 mutant xenografted in Balb-c nu/nu mouse assessed as decreased tumor growth at 75 mg/kg, po administered for 60 days and measured twice weekly in presence of panitumumab; assay type: functional, organism-based; settings: time 60.0 day
Outline: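 PC9 EGFR-C797S/T790M/del19 xenografts in Balb-c nu/nu mice, randomized at ~200 mm³. […] Tumour volume 0.5×length×width² measured twice weekly. Survival by Kaplan-Meier. N = 6. Mann-Whitney U test at days 16 and 23.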

BaF3 [14] = settings: Mus musculus, dose 10-1000 nM
BaF3 [15] = assay: Inhibition of EGFR-C797S/T790M/del19 mutant in mouse BaF3 cells assessed as reduction in S6 phosphorylation incubated for 6 hrs by Western blotting analysis; assay type: cell-based
Outline: (§1)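 Ba/F3 cells carrying the stated EGFR mutant were made IL-3-independent after 1 week of 7 µM blasticidin selection. They were grown in low-glucose DMEM with 10% FBS and exposed to inhibitor for 6 h. Cells were washed in cold PBS, lysed in SDS buffer (100 mM Tris, 1% SDS, 10% glycerol) and boiled 5 min. Protein was measured by BCA, run on SDS-PAGE, transferred to PVDF, blocked in 5% BSA or milk/TBS-T, and immunoblotted.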

PC-9 [16] = settings: Homo sapiens, dose 75.0 mg/kg, route po, time 15.0 day
BaF3 [17] = assay: Inhibition of EGFR-T790M/del19 mutant in mouse BaF3 cells assessed as inhibition of EGFR phosphorylation at 10 to 1000 nM incubated for 6 hrs by Western blotting analysis; assay type: cell-based; settings: dose 10-1000 nM; outline: as §1
PC-9 [18] = settings: Homo sapiens, dose 75.0 mg/kg, route po, time 60.0 day
BaF3 [19] = assay type: cell-based; settings: Mus musculus, dose 10-1000 nM, time 6.0 hrs
[20] = tested on: Epidermal growth factor receptor (Homo sapiens), P00533 [UNDEFINED MUTATION]; settings: PC-9, dose 10-1000 nM; remark: listed apart in the source
[21] = tested on: Epidermal growth factor receptor (Homo sapiens), P00533 [UNDEFINED MUTATION]; settings: MGH121, dose 500.0 nM, time 6-48 hrs, TDE = time-dependent effect
BaF3 [22] = settings: Mus musculus, dose 10-1000 nM; remark: listed apart in the source
A549 [23] = assay: Anticancer activity against human A549 cells assessed as reduction in cell viability at IC50 concentration incubated for 72 hrs by CellTiter-Glo assay; assay type: functional, cell-based
Outline: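 Three-day CellTiter-Glo viability assay. Cells exposed to compound across a 10-dose range of 0.3 nM to 10 µM for 72 h. IC50 from nonlinear sigmoidal dose-response fit.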

PC-9 [24] = assay: Anti-tumor activity against EGFR T790M/del19 mutant expressing gefitinib-resistant human PC-9 cells xenografted in Balb-c nu/nu mouse assessed as growth inhibition at 75 mg/kg, po administered for 42 days; assay type: functional, organism-based; settings: time 42.0 day
BaF3 [25] = settings: Mus musculus, dose 10-1000 nM, time 6.0 hrs
BaF3 [26] = assay: Inhibition of EGFR-C797S/T790M/del19 mutant in mouse BaF3 cells assessed as reduction in EGFR phosphorylation incubated for 6 hrs by Western blotting analysis; assay type: cell-based
BaF3 [27] = assay type: cell-based; settings: Mus musculus, dose 10-1000 nM, time 6.0 hrs; remark: listed apart in the source

Chain of Epidermal growth factor receptor (Homo sapiens), P00533 [UNDEFINED MUTATION] (P00533 whole entry, looked up, stated change not applied): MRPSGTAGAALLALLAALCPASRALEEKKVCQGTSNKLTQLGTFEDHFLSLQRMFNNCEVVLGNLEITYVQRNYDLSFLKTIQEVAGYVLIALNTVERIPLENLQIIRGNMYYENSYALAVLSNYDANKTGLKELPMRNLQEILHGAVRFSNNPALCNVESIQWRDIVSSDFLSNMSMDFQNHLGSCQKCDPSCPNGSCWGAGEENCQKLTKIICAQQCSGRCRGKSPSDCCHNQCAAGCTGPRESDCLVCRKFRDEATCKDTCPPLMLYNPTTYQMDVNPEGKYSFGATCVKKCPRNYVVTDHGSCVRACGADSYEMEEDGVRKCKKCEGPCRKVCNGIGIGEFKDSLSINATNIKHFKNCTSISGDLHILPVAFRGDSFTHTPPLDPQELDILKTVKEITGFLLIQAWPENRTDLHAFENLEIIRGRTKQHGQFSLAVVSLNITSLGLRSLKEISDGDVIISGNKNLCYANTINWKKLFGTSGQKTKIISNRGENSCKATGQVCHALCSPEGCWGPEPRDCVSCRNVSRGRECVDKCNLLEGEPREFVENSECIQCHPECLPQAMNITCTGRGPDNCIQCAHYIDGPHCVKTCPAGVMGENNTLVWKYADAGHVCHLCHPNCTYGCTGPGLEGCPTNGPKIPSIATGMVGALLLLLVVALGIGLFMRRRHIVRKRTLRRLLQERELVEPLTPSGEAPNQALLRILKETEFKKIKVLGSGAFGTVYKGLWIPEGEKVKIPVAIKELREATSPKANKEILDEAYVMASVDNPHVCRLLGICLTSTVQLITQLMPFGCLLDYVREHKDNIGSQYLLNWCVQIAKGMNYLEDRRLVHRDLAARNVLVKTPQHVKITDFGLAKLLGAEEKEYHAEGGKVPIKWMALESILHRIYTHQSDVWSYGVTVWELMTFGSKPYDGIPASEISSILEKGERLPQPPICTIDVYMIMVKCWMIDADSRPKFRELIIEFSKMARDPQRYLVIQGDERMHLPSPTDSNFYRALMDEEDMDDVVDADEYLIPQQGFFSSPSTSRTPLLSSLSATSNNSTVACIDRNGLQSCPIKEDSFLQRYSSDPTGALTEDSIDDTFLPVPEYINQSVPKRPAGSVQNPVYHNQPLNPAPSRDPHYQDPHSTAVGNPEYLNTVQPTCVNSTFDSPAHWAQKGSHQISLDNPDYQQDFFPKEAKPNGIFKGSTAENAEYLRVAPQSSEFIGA
Chain of Epidermal growth factor receptor (Homo sapiens) (P00533 whole entry): as the sequence (P00533 whole entry, looked up, stated change not applied) above

COc1cc(N2CCC(N3CCN(C)CC3)CC2)ccc1Nc1ncc(Cl)c(Nc2ccccc2P(C)(C)=O)n1 [BRIGATINIB]
active: inhibition (BaF3 [1]) Dose-Dependent Effect | Activity (A549 [2]) | inhibition (PC-9 [3]) | inhibition [4] Dose-Dependent Effect | inhibition [5] | inhibition [6] | Activity (MGH121) | inhibition (BaF3 [8]) | inhibition [9] | Activity (PC-9 [10]) | inhibition [11] | inhibition [12] | Activity (PC-9 [13]) | inhibition (BaF3 [14]) Dose-Dependent Effect | inhibition (BaF3 [15]) Dose-Dependent Effect | inhibition (PC-9 [16]) | inhibition (BaF3 [17]) | inhibition (PC-9 [18]) | inhibition (BaF3 [19]) | inhibition [20] | inhibition [21] Tde | inhibition (BaF3 [22]) Dose-Dependent Effect | Activity (A549 [23]) | Activity (PC-9 [24]) | inhibition (BaF3 [25]) | inhibition (BaF3 [26]) Dose-Dependent Effect | inhibition (BaF3 [27])
inactive: inhibition [7]
